Test results from ChEMBL document CHEMBL3286381 (J Med Chem, 2014).

What was measured:
Assay type in all cases: ADME, cell-based
Conditions in all cases: cos-7, 1 h
[1] = molecular target: T1, Ectonucleotide pyrophosphatase/phosphodiesterase family member 3 (Homo sapiens, UniProt O14638); assay: Drug metabolism assessed as human NPP3-mediated compound hydrolysis expressed in African green monkey COS7 cells at 100 uM after 1 hr by HPLC analysis
T1 sequence (O14638 whole entry): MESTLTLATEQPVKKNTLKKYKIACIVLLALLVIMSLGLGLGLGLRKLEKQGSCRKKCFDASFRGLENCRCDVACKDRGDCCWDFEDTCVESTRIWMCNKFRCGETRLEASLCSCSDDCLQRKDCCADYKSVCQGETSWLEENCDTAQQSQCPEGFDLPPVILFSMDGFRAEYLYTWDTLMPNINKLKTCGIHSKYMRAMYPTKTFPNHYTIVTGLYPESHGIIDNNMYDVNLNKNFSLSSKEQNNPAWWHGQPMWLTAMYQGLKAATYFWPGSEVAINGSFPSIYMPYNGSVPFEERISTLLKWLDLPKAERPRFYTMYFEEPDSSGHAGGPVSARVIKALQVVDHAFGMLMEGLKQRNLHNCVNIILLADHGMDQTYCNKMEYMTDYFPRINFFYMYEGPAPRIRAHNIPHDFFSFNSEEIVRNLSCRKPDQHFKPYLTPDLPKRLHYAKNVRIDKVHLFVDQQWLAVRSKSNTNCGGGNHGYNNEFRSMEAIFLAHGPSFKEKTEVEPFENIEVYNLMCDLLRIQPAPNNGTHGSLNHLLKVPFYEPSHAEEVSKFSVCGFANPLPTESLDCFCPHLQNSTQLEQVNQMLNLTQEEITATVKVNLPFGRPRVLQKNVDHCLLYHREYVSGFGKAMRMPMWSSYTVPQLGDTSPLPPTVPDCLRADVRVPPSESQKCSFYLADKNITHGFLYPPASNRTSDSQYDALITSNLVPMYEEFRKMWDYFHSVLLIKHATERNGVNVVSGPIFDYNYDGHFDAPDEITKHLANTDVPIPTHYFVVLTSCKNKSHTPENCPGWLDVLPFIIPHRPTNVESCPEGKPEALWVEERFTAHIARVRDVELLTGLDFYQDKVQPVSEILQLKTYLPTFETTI

[2] = molecular target: T2, Ectonucleoside triphosphate diphosphohydrolase 2 (Homo sapiens, UniProt Q9Y5L3); assay: Drug metabolism assessed as human NTPDase-2-mediated compound hydrolysis expressed in African green monkey COS7 cells at 100 uM after 1 hr by HPLC analysis
T2 sequence (Q9Y5L3 whole entry): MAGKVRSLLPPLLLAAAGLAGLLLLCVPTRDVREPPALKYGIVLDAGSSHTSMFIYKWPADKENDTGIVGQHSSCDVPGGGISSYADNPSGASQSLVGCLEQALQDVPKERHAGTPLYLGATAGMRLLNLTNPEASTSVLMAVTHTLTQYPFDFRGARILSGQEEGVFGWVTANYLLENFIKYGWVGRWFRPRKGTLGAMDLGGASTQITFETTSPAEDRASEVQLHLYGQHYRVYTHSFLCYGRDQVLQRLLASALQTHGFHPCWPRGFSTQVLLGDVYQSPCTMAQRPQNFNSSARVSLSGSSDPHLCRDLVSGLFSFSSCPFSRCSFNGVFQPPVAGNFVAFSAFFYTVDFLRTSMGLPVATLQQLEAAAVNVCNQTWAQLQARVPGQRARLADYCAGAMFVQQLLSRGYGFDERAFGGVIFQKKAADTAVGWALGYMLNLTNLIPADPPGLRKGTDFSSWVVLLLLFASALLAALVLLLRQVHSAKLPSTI
Procedure, shortened: (§1)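 Protein extracts are from COS-7 cells transiently transfected with human NTPDase1, 2, 3 or 8. The incubation uses Tris–Ringer buffer pH 7.3 at 37 °C with 3 min extract preincubation. Analogue is added alone at 100 μM final. […] Three experiments in triplicate.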

[3] = molecular target: T3, Ectonucleoside triphosphate diphosphohydrolase 3 (Homo sapiens, UniProt O75355); assay: Drug metabolism assessed as human NTPDase-3-mediated compound hydrolysis expressed in African green monkey COS7 cells at 100 uM after 1 hr by HPLC analysis; procedure, shortened: as §1
T3 sequence (O75355 whole entry): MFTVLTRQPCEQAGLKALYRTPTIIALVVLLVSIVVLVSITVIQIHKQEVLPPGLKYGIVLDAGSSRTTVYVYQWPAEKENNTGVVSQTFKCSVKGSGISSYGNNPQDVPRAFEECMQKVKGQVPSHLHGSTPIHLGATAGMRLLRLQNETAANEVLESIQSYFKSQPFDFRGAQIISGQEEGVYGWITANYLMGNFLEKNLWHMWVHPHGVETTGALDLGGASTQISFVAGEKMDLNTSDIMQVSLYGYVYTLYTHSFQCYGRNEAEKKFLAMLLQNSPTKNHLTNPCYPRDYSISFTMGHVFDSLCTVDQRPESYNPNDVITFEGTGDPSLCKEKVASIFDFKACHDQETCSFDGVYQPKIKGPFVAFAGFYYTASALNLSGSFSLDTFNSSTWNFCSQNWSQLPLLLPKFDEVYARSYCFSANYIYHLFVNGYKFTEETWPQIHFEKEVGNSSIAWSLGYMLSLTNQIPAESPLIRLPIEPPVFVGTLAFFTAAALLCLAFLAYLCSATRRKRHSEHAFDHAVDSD

[4] = molecular target: T4, Ectonucleoside triphosphate diphosphohydrolase 1 (Homo sapiens, UniProt P49961); assay: Drug metabolism assessed as human NTPDase-1-mediated compound hydrolysis expressed in African green monkey COS7 cells at 100 uM after 1 hr by HPLC analysis; procedure, shortened: as §1
T4 sequence (P49961 whole entry): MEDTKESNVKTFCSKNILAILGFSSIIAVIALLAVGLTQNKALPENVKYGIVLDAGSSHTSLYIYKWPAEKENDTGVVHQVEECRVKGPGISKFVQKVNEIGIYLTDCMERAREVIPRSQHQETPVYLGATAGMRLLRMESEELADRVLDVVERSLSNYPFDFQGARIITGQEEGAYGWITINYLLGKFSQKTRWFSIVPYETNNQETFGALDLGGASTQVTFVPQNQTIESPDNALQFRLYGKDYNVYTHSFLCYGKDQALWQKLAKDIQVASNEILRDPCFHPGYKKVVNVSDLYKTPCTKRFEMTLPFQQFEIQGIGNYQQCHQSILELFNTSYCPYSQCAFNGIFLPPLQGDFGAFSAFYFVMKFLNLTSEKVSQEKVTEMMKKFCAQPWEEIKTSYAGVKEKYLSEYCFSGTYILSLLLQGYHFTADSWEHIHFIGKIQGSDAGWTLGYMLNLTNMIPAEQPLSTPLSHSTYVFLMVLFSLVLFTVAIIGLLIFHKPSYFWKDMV

[5] = molecular target: T5, Ectonucleotide pyrophosphatase/phosphodiesterase family member 1 (Homo sapiens, UniProt P22413); assay: Drug metabolism assessed as human NPP1-mediated compound hydrolysis expressed in African green monkey COS7 cells at 100 uM after 1 hr by HPLC analysis
T5 sequence (P22413 whole entry): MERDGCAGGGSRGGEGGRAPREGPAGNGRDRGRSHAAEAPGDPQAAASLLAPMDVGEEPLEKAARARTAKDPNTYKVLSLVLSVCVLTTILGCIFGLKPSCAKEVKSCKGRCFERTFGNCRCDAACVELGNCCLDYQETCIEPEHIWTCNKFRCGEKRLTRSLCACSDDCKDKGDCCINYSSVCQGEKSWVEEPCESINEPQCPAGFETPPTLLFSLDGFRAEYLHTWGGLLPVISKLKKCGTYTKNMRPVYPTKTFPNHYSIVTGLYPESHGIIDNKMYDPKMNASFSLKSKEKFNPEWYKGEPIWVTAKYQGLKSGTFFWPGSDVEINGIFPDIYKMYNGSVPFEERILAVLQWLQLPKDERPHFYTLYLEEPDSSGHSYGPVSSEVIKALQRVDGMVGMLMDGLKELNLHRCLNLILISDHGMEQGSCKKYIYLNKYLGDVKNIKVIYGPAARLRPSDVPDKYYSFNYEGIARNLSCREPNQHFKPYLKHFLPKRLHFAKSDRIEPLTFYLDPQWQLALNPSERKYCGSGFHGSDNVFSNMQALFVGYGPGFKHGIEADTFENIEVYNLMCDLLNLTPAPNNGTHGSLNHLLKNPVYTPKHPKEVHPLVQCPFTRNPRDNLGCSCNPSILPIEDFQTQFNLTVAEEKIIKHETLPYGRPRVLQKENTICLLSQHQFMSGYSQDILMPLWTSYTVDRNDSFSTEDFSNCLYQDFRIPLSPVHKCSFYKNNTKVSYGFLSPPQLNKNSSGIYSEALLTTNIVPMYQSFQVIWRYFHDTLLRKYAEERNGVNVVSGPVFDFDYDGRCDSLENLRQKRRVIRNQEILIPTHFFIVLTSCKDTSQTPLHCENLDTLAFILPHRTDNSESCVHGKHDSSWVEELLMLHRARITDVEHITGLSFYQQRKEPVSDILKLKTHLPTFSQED

Compound `Nc1ncnc2c1ncn2[C@@H]1O[C@H](COP(=O)(O)OP(=O)(O)OP(=O)(O)O)[C@@H](O)[C@H]1O` [ADENOSINE TRIPHOSPHATE] has a Drug metabolism [1] of 54 nmol/min/mg, a Drug metabolism [2] of 1051 nmol/min/mg and a Drug metabolism [3] of 240 nmol/min/mg. The Drug metabolism [4] was 807 nmol/min/mg and the Drug metabolism [5] was 67 nmol/min/mg.
